Screens: PubChem, several laboratories
Ecoli WT expand = E. coli BW25113 growth inhibition, expanded screen; OD600 absorbance; growth inhibition, % at 100 µM; 98,000 tested, 0.15% active; AID 710;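 active = growth inhibition above about 50% at one test dose, limit read from the data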;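 note: growth measured after 20 h incubation at 37 °C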
M1 ag = activates the M1 muscarinic receptor | B-score at 10 µM | AID 626 | 64,000 tested, 3% active | CHO-M1 cells, Fluo-4 calcium fluorescence, agonist mode; hits give high values;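 active = fluorescence rise, raw or as B-score row- and column-corrected plate score, outside the 99.7% band of its plate's samples, either direction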
tolC growth inh = E. coli tolC mutant growth inhibition | 65,000 tested, 2.2% active | E. coli BW25113 tolC mutant growth, OD615 | growth inhibition, % at 10 µM (by protocol);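 active = growth inhibition at or above a cutoff equal to the mean over every tested compound plus 3 SD, cut at about 60% in these data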;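 note: growth measured after 20 h incubation at 37 °C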
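Test system – E. coli BW25113 ΔtolC::kan, tolC deletion mutant strain · Detection – OD at 615 nm · Buffer or medium – LB with kanamycin 50 µg/mL · Times – 20 h compound exposure of bacteria at 37 °C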
WNV NS2B-NS3 inh = blocks West Nile virus NS2B-NS3 protease activity; 65,000 tested, 0.18% active; AID 577; z-score (concentration not given with the values); WNV NS2B-NS3 protease, fluorogenic substrate Ex360/Em465; hits give low values; in the data active = z-score below about -3
Target sequence (P06935 1371-1501 limits assumed): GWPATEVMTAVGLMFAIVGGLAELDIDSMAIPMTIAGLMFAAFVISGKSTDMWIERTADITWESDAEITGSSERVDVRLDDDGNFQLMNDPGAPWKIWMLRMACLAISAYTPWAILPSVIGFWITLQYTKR
Target sequence (P06935 1502-1679 limits assumed): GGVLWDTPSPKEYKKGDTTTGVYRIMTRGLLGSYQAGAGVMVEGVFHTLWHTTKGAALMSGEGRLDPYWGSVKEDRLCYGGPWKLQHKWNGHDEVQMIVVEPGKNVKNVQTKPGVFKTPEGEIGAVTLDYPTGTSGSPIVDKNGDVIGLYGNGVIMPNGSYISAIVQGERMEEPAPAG
AP complement = alternative pathway complement inhibition, orthogonal assay; Human serum alternative complement pathway, LPS-coated ELISA, C3 deposition; tested in compound mixtures; inhibition, % at 5 µM; 62,000 tested, 0.08% active; AID 1235;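 active = inhibition above 30% in each of the two pooled mixtures holding the compound, so the lower value exceeds 30%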
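Medium: diluted human serum in Mg2+-EGTA GVB++. Assay system: human serum complement alternative pathway, C3 deposition onto LPS. Also added: Plate-bound LPS. Technique: Anti-C3 ELISA, OD 450 nm. Measure: percent inhibition. Incubation: 1 h at 37 °C. Dosing: 5 µM each compound, pools of ten, 50 µM per pool.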
M1 antag = blocks the rat M1 muscarinic receptor response to acetylcholine | P08482 | CHO-M1 cells, Fluo-4 calcium, ACh EC80 antagonist mode; hits give low values | B-score at 10 µM | 64,000 tested, 3.4% active;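 active = calcium fluorescence response, raw or row-and-column corrected B-score, differing from the plate sample mean either way at a set confidence level, mostly lower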
M1 antag confirm = confirmation of rat M1 muscarinic receptor antagonists. shares compounds with M1 antag. 1,700 tested, 43% active. calcium response (max-min fluorescence) at 10 µM. CHO-M1 cells, Fluo-4 calcium, ACh EC80 antagonism; hits give low values;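 active = calcium response below the same-plate mean of wells given acetylcholine alone at its 80%-effect dose, minus 3 SD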
mGluR4 antag = mGluR4 (human) activity, M1 antagonist secondary assay; shares compounds with M1 antag; CHO-mGluR4 calcium flux, Fluo-4 fluorescence, glutamate EC80; hits give low values; fluorescence response (max-min) at 10 µM; 1,700 tested, 0.9% active;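 active = fluorescence response below the plate's average for near-maximal glutamate wells, less 3 SD of those wells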;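 note: raw unnormalized fluorescence span taken in the window right after glutamate addition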
Each line names hits and unclear results; the compound was inactive in the other large screens (follow-up assays come after a bar, where shown). Shown are actives, neighbours in structure and some others; about 5.2% of the full set was active somewhere.

Cc1ccc2cc3cc(C(=O)NCCCN4CCCCCC4)oc3nc2c1	none
O=C(CCNC(=O)c1ccc(Br)o1)NCc1ccccc1Cl	none
CCOc1ccc2nc(N3CCC(C(=O)N4CCN(c5ccccn5)CC4)CC3)sc2c1	M1 antag -2.4 | M1 antag confirm inactive | mGluR4 antag inactive
CCOC(=O)Cn1c(=O)oc2cc(S(=O)(=O)NCCc3ccc(OCC)c(OCC)c3)ccc21	M1 antag -2.3 | M1 antag confirm inactive | mGluR4 antag inactive
O=C(COC(=O)CCNS(=O)(=O)c1ccc(Cl)cc1)NCc1ccco1	M1 antag -2.8 | M1 antag confirm inactive | mGluR4 antag inactive
COCCCNC(=O)CS(=O)(=O)Cc1nc(-c2ccccc2C)oc1C	M1 antag -3.04 | M1 antag confirm inactive | mGluR4 antag inactive
CCOC(=O)N1CCN(C(=O)CN(c2ccc(C)cc2)S(=O)(=O)c2c(C)noc2C)CC1	M1 antag -1.12 | M1 antag confirm inactive | mGluR4 antag inactive
Cc1ccc(S(=O)(=O)Nc2ccc(-c3nc4cc(NS(=O)(=O)c5ccc(C)cc5)ccc4o3)cc2)cc1	none (no result: M1 ag, tolC growth inh, WNV NS2B-NS3 inh, AP complement, M1 antag)
COc1ccc(N2CCCn3c2nc2c3c(=O)n(Cc3ccccc3F)c(=O)n2C)c(OC)c1	none
O=C(c1ccc(Cl)c(S(=O)(=O)N2CCCC2)c1)N1CCN(c2ccccn2)CC1	none (no result: M1 ag, tolC growth inh, WNV NS2B-NS3 inh, AP complement, M1 antag)
CCOC(=O)c1sc(N(Cc2ccccc2)C(=O)CSc2nnc(C3CC3)n2N)nc1C	none (no result: AP complement)
COc1ccc(CNC(=O)Cc2c(C(=O)O)[nH]c3ccccc23)cc1	none (no result: M1 ag, tolC growth inh, WNV NS2B-NS3 inh, AP complement, M1 antag)
COC(=O)C1CCN(S(=O)(=O)Cc2ccccc2)CC1	none
CCN(CCCNC(=O)c1c(C)cc(=O)oc1C)c1ccccc1	M1 antag -3.9 | M1 antag confirm inactive | mGluR4 antag inactive
COc1cccc(N(CC(=O)NCCSc2ccc(Cl)cc2)S(C)(=O)=O)c1	none (no result: M1 ag, tolC growth inh, WNV NS2B-NS3 inh, AP complement, M1 antag)
O=C(Nc1ccc2nc(-c3ccc(Br)o3)[nH]c2c1)c1cccs1	none
Cc1ccc2c(c1)nnn2C1CCN(S(=O)(=O)c2ccc(C(=O)N(C)C)cc2)CC1	none (no result: M1 ag, M1 antag)
Cc1ccc(C(=O)Nc2cccc(-c3cnc4ccccc4n3)c2)cc1	none (no result: M1 ag, tolC growth inh, WNV NS2B-NS3 inh, AP complement, M1 antag)
COc1cc(NS(=O)(=O)c2ccc(NC(=O)C34CC5CC(CC(C5)C3)C4)cc2)ncn1	none
CCCCOc1ccc(NC2=NC3(CCCC3)N=C(N)N2)cc1	M1 antag -3 | M1 antag confirm 477 | mGluR4 antag inactive
COC(=O)CCC(=O)c1oc2ccc(Br)cc2c1N	none (no result: AP complement)
O=C(CCc1ccccc1)Nc1nc2n(n1)C(c1ccccc1)CC(=O)N2 (stereo not given)	none
COc1cc(-c2cc(C(=O)N3CCN(c4ccccn4)CC3)c3ccccc3n2)cc(OC)c1OC	M1 antag -3.77 | M1 antag confirm inactive | mGluR4 antag inactive
COc1cc(NC(=O)c2cccs2)cc(OC)c1	M1 antag -3.4 | M1 antag confirm inactive | mGluR4 antag inactive
CC1CCCCN1CCn1cnc2c([nH]c3ccccc32)c1=O (stereo not given)	M1 antag -6.9 | M1 antag confirm 355 | mGluR4 antag inactive
O=C(Nc1ccccc1)c1cccnc1N1CCOCC1	M1 antag -3.3 | M1 antag confirm inactive | mGluR4 antag inactive
COc1cc2nc(N3CCNCC3)nc(N)c2cc1OC	M1 antag -1.4 | M1 antag confirm inactive | mGluR4 antag inactive
CCC1Oc2ccccc2N(CC(=O)NCCN2CCc3ccccc3C2)C1=O (stereo not given)	M1 antag -1.7 | M1 antag confirm 583 | mGluR4 antag inactive
Cc1[nH]nc2c1C(c1ccccc1F)CC(=O)N2 (stereo not given)	none
CCOC(=O)c1c(NC(=O)Cn2nc([N+](=O)[O-])c(Br)c2C)sc2c1CCC(C)C2 (stereo not given)	none (no result: M1 ag, tolC growth inh, WNV NS2B-NS3 inh, AP complement, M1 antag)
CC(C)(C)NC(=O)Cn1c(=O)oc2cc(S(=O)(=O)N3CCc4ccccc43)ccc21	M1 antag -2.4 | M1 antag confirm inactive | mGluR4 antag inactive
